Data reported in paper PMC8052299 (Biochemical pharmacology, 2021).
Like-named read-outs stand apart in the source and are kept apart here.

How the values were obtained:
[1] = tested on: primary CD4+ T cells; test: Live cell counting of primary CD4+ T cell cultures; type: cell-based, human; conditions: 30 nM
Outline: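 CD4+ T cells came from five HIV-infected donors on suppressive ART (<50 copies/mL for ≥3 years), isolated from PBMCs by negative selection. 10⁶ cells per 1 mL R20+ (20% FBS) received 0.1% DMSO or 30 nM test compound for 24 h. Alternatively: 72 h treatment, wash, re-treatment in R20+ plus IL-2 for 72–96 h, wash, then 24 h compound-free. Cells were counted visually by trypan blue.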

[2] = tested on: J-Lat 10.6 cells; type: cell-based
[3] = tested on: Jurkat cells; test: Jurkat cell viability, 24 h; type: cell-based; conditions: 0.3 μM
[4] = tested on: PBMCs; test: Viability of uninfected PBMCs; type: cell-based, human; conditions: 6 days, Viacount dye
[5] = Viability of uninfected PBMCs; type: cell-based, human; conditions: human, CC50, uninfected PBMCs, Viacount dye
[6] = tested on: J-Lat 10.6 cells; test: LRA-induced provirus expression; type: cell-based; conditions: J-Lat 10.6, 24 h
[7] = tested on: J-Lat 9.2 cells; test: LRA-induced provirus expression; type: cell-based; conditions: J-Lat 9.2, 24 h
[8] = tested on: HIV RNA in CD4+ T cell culture supernatants; test: Spontaneous viral RNA production in primary CD4+ T cells from donors with HIV; type: cell-based, human
[9] = tested on: OM-10.1 cells; test: TNFα-induced provirus expression; type: cell-based; conditions: 24 h, read-out: TNFα EC50, inhibition of provirus expression
Outline: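 OM-10.1 cells seeded at 200,000 cells/well and co-treated with 1 ng/mL TNFα plus test compound or 0.1% DMSO for 24 h. Cells were fixed, permeabilized, stained for intracellular p24Gag (KC57-RD1) and scored on live-gated cells by flow cytometry. EC50s were derived after normalizing to TNFα-only controls.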

[10] = tested on: class I and II HDAC; test: Cellular HDAC activity assay; type: cell-based
[11] = read-out: TNFα EC50, inhibition of provirus expression
[12] = 30 nM for 6 – 7 days, washed, 24 hours without compound

CN1CC[C@H](c2c(O)cc(O)c3c(=O)cc(-c4ccccc4Cl)oc23)[C@H](O)C1 [Flavopiridol, flavopiridol]
live cell count ([1]; 24 hours): 1.2*10^6 ± 5.6*10^5 cells/mL
live cell count ([1]; after 6 – 7 days): 1.3*10^6 ± 3.9*10^5 cells/mL
GFP expression 14 days following washout, % of control levels ([2]; 10 nM for 21 days, J-Lat 10.6): 59.7 ± 15.2%
GFP expression 24 hours after washing, % of control GFP levels ([2]; 10 nM for 21 days, washed, 24 h drug-free, J-Lat 10.6): 32.4 ± 3.6%
GFP expression before wash-out, % of untreated cells ([2]; 10 nM, 21 days, J-Lat 10.6): 26.2 ± 9.6%
reduction of spontaneous GFP expression vs 0.1% DMSO ([2]; 10 nM, 21 days, J-Lat 10.6): 73.8 ± 9.6%
duration of reinforced latency following withdrawal in vitro ([2]; J-Lat 10.6, after 21 days' treatment): ≥ 14 days
viability reduced vs 0.1% DMSO [3]: 38.8 ± 25%
CC50 [4]: 220 ± 40 nM
CC50 at 6 days [5]: 250 ± 60 nM
EC50 ([6]; read-out: HMBA EC50, inhibition of provirus expression): 99 ± 2 nM
EC50 ([6]; read-out: JQ1 EC50, inhibition of provirus expression): 14 ± 2 nM
EC50 [6, 11]: 19 ± 1 nM
EC50 ([7]; read-out: Panobinostat EC50, inhibition of provirus expression): 28 ± 3 nM
EC50 ([7]; read-out: Prostratin EC50, inhibition of provirus expression): 9 ± 1 nM
EC50 [7, 11]: 8 ± 0.4 nM
average reduction in total viral RNA across all cultures [8, 12]: 96.8%
cultures with reduced viral RNA production [8, 12]: 4 of 5
cultures with no viral RNA detected ([8]; 30 nM for 6 – 7 days, washed, 24 hours, limit of detection 200 copies/mL): two
average increase in viral RNA vs 0.1% DMSO ([8]; 30 nM, 24 hours): 7.1 fold
HIV RNA in culture supernatant ([8]; 30 nM, 24 hours, CD4+ T cells from five donors with HIV): 1.7*10^9 ± 3.1*10^9 viral copies/mL
EC50 [9]: 13 ± 0.8 nM
IC50 ([10]; read-out: HDAC Inhibition IC50, Jurkat cells, 90 min, HDAC-Glo I/II): > 1000 nM
HDAC inhibition ([10]; up to 1 μM, Jurkat): no HDAC inhibition was observed
